Data set [1] relates to RAW264.7. The data set can be described thus: Antiinflammatory activity in mouse RAW264.7 cells assessed as inhibition of LPS-induced IL6 release at 10 uM incubated for 2 hrs prior to LPS-challenge measured after 22 hrs by ELISA relative to LPS-treated control. The format is functional. A digest of the protocol: (§1)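 Pretreated with compound or DMSO vehicle for 2 h (screen at 10 µM; dose series 1, 5, 10 µM), then LPS 0.5 µg/mL for 22 h. Medium IL-6 measured by ELISA, normalized to cellular total protein, expressed as % of LPS control. Mean ± SE of 3–6 independent experiments.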

Data set [2] relates to RAW264.7. The data set can be described thus: Antiinflammatory activity in mouse RAW264.7 cells assessed as inhibition of LPS-induced IL6 release incubated for 2 hrs prior to LPS-challenge measured after 22 hrs by ELISA. It is filed as functional, cell-based. A digest of the protocol:
as §1
Background: ELISA stands for enzyme-linked immunosorbent assay.

Data set [3] deals with RAW264.7. The data set can be described thus: Cytotoxicity against mouse RAW264.7 cells. It is filed as cell-based.
In data set [4] the target is MAP kinase p38 (Mus musculus) (UniProt P47811+O08911+Q9WUI1+Q9Z1B7). The data set can be described thus: Inhibition of LPS-induced p38 phosphorylation in ICR mouse MPM cells at 10 uM incubated for 2 hrs prior to LPS-challenge measured after 1 hr by Western blot analysis. It is filed as cell-based. The gist of the method: (§2)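 Primary peritoneal macrophages from ICR mice plated at 1.2 × 10⁶/plate overnight. Pretreated with DMSO or compound for 2 h, then LPS 10 ng/mL for 1 h. Cells lysed; 40–60 µg lysate run on 10% SDS-PAGE and blotted to nitrocellulose. Blocked in TBS pH 7.6 with 0.05% Tween 20 and 5% milk. Probed for IκB, p-JNK, p-ERK, p-p38 against GAPDH or the total protein. Detection by HRP secondary and ECL. Optical density given as % of control.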

In data set [5] the test system is MPM. The data set can be described thus: Inhibition of LPS-induced JNK phosphorylation in ICR mouse MPM cells at 10 uM incubated for 2 hrs prior to LPS-challenge measured after 1 hr by Western blot analysis. The format is cell-based. The gist of the method:
as §2

Data set [6] relates to MPM. The experiment in a line: Inhibition of LPS-induced ERK phosphorylation in ICR mouse MPM cells at 10 uM incubated for 2 hrs prior to LPS-challenge measured after 1 hr by Western blot analysis. The format is cell-based. The gist of the method:
as §2
(In western blotting, separated proteins are transferred to a membrane and probed.)

In data set [7] the test system is MPM. The experiment in a line: Inhibition of NFkappaB activation in ICR mouse MPM cells assessed as inhibition of LPS-induced IkappaB degradation at 10 uM incubated for 2 hrs prior to LPS-challenge measured after 1 hr by Western blot analysis. The format is cell-based. A digest of the protocol: as §2
Data set [8] relates to Mus musculus. The data set can be described thus: Antiinflammatory activity in C57BL/6 mouse assessed as protection against LPS-induced septic death by measuring survival at 15 mg/kg, ip administered 15 mins prior to LPS challenge measured after 7 days relative to vehicle-treated control. It is filed as functional. Conditions: route intraperitoneal. A digest of the protocol:
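Male C57BL/6 mice (18–22 g), n = 10 per group, given compound ip 15 min before LPS (20 mg/kg, iv). Compound at 2 mg/mL in water with macrogol 15 hydroxystearate (5–10% final) ± medium-chain triglycerides (0.5–2% final), dissolved at 37 °C. Vehicle was 10% solubilizer plus 2% MCT. Survival and body weight recorded every 24 h for 7 days.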

The subject of data set [9] is MPM. The experiment in a line: Inhibition of NFkappaB activation in ICR mouse MPM cells assessed as inhibition of LPS-induced IkappaB degradation incubated for 2 hrs prior to LPS-challenge measured after 1 hr by Western blot analysis. The format is cell-based. The gist of the method:
as §2

For data set [10], the system named is MPM. The experiment in a line: Inhibition of LPS-induced ERK phosphorylation in ICR mouse MPM cells incubated for 2 hrs prior to LPS-challenge measured after 1 hr by Western blot analysis. It is filed as cell-based. The gist of the method: as §2
The subject of data set [11] is Mus musculus. The data set can be described thus: Toxicity in C57BL/6 mouse assessed as decrease in body weight at 20 mg/kg, ip after 3 days. On the set-up: dose 20 mg/kg, route intraperitoneal. The format is organism-based. Conditions: in vivo, 72 h. The gist of the method: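 Male C57BL/6 mice (18–22 g) given compound ip at 20 mg/kg, prepared at 2 mg/mL in water with macrogol 15 hydroxystearate (5–10%) ± MCT (0.5–2%). Vehicle was 10% solubilizer with 2% MCT. LPS 20 mg/kg iv given 15 min later. Body weight and survival recorded every 24 h for 7 days; n = 10 per group.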

In data set [12] the test system is MPM. The data set can be described thus: Inhibition of LPS-induced JNK phosphorylation in ICR mouse MPM cells incubated for 2 hrs prior to LPS-challenge measured after 1 hr by Western blot analysis. The format is cell-based. The gist of the method:
as §2

Molecules are shown by their SMILES. Activity calls are given as the source filed them. No cut-off for these calls is given here.

Broadly, the inhibition is the drop in the measured response relative to a control, in per cent. As to `CCN1C/C(=C\c2ccccc2Br)C(=O)/C(=C/c2ccccc2Br)C1`, the inhibition result with RAW264.7 [1] was “Active”.
On the same count and under the same terms, the entry for `O=C1/C(=C/c2ccc(O)c(O)c2)CCC/C1=C\c1ccc(O)c(O)c1` is “Active”.
The IC50 is the concentration that inhibits the measured activity by half. With `O=C1/C(=C/c2cccc(O)c2)CNC/C1=C\c1cccc(O)c1`, in the data set with RAW264.7 [2], the IC50 stood at 4.19 µM and the inhibition result is “Dose-dependent effect”. Moreover, the Activity result in the data set with RAW264.7 [3] was “Non-toxic”.
Take `O=C1/C(=C/c2ccc(O)c(O)c2)CC/C1=C\c1ccc(O)c(O)c1`: the inhibition result in the data set on RAW264.7 [1] is “Active”.
`O=C(/C=C/c1ccc(O)c(O)c1)/C=C/c1ccc(O)c(O)c1`: in the data set with RAW264.7 [1], the inhibition result is “Active”.
Turning to `O=C1/C(=C/c2ccc(O)cc2)CNC/C1=C\c1ccc(O)cc1`, in [4], the inhibition result is “inactive”.
On to `COc1cc(/C=C/C(=O)CC(=O)/C=C/c2ccc(O)c(OC)c2)ccc1O`, for which, in the data set on MPM [5], the inhibition entry is “Active”.
Take `CCCN1C/C(=C\c2ccccc2Cl)C(=O)/C(=C/c2ccccc2Cl)C1`: the inhibition entry with RAW264.7 [1] is “Active”.
For the molecule `CCCN1C/C(=C\c2ccc(OC)c(OC)c2)C(=O)/C(=C/c2ccc(OC)c(OC)c2)C1`, the IC50 in the data set on RAW264.7 [2] amounted to 2.04 µM. Besides, in the data set with RAW264.7 [2], the inhibition entry was “Dose-dependent effect”. Further, the Activity entry with RAW264.7 [3] is “Non-toxic”. Besides, in the data set on RAW264.7 [1], the inhibition at 10 µM stood at 90%. Besides, the inhibition result (in the data set with MPM [6]; in [4]; in the data set on MPM [5]; with MPM [7]) was “inactive” throughout.
As to `COc1ccc(/C=C2\CNC/C(=C\c3ccc(OC)c(OC)c3)C2=O)cc1OC`, the IC50 in the data set on RAW264.7 [2] was 2.68 µM. The inhibition result with RAW264.7 [2], with MPM [9], in the data set with MPM [10] and in the data set with MPM [12] was “Dose-dependent effect” in each case. Besides, the figures for the Activity entry in the data set with RAW264.7 [3], in the data set with Mus musculus [8] and in the data set on Mus musculus [11] were “Non-toxic”, 60% and “Toxic”, respectively. Moreover, the inhibition at 10 µM in the data set with RAW264.7 [1] is 98%. For the same molecule, the inhibition entry in the data set on MPM [6], in the data set on MPM [5] and in the data set with MPM [7] was “Active” each time.
For `CN1C/C(=C\c2ccccc2F)C(=O)/C(=C/c2ccccc2F)C1`, the inhibition result in the data set with RAW264.7 [1] is “Active”.
Still for that read-out and setting: then `O=C1/C(=C/c2ccccc2F)CNC/C1=C\c1ccccc1F`, with “Active”.
For `COc1cc(/C=C2\CNC/C(=C\c3cc(OC)c(OC)c(OC)c3)C2=O)cc(OC)c1OC`, the IC50 with RAW264.7 [2] was less than 1 µM. Also, the inhibition entry in the data set with RAW264.7 [2], with MPM [9] and in the data set with MPM [10] was “Dose-dependent effect” in each case. For the same molecule, the Activity entry in the data set with RAW264.7 [3] is listed as “Non-toxic”; in the data set with Mus musculus [8] it was 80%; with Mus musculus [11], “Toxic”. In the data set on RAW264.7 [1], the inhibition at 10 µM worked out at 96%. Besides, the inhibition result in the data set on MPM [6] and in the data set with MPM [7] was “Active” throughout.
For the molecule `COc1ccc(/C=C2\CN(C)C/C(=C\c3ccc(OC)c(OC)c3)C2=O)cc1OC`, the inhibition at 10 µM with RAW264.7 [1] came to 90%.
As to `CN1C/C(=C\c2ccc(F)cc2)C(=O)/C(=C/c2ccc(F)cc2)C1`, the inhibition result in the data set on RAW264.7 [1] was “Active”.

The record behind these values is ChEMBL document CHEMBL2384994, “Discovery and evaluation of piperid-4-one-containing mono-carbonyl analogs of curcumin as anti-inflammatory agents” (Bioorg Med Chem, 2013).
